HTR5A inv ag = HTR5A inverse agonists in luminescence cell assay, primary screen, counter-screen for OPRM1-OPRD1 heterodimer inverse agonist project, full-deck HTS. inhibition, % at 9.3 µM. AID 504634, 2011. 340,000 tested, 0.083% active. 5-hydroxytryptamine receptor 5A (Homo sapiens), P47898. HTR5A cell line, inverse agonism; in the data active = inhibition mostly above about 23%, no sharp cut-off; inactive = mostly below about 18%
Arr AP2 block = inhibitors of beta-arrestin/AP2 binding, primary screen, biochemical, GPCR trafficking, flow cytometry; FITC-arrestin peptide / GST-AP2 beads; AP2 beta2 appendage carries R879A mutation; inhibition, % at 10 µM; 340,000 tested, 0.31% active; AID 504490, 2011;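 active = inhibition above a set limit, near 3 SD of compounds lacking own fluorescence, cut at about 54% in these data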
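System: GST-tagged AP2 beta2-adaptin appendage (R879A) on 4 µm glutathione beads / Reagent: FITC-arrestin peptide, 50 nM / Detection: HyperCyt-sampled flow cytometry, FL1 channel, ex 488/em 535 nm / Timing: 12 min plus 1 h, RT / Buffer or medium: PBS plus Tween 20 (0.05%) and BSA (0.1%)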
MOR-DOR inv ag = inverse agonists of MOR-DOR heterodimerization, primary screen, cell-based, luminescence. inhibition, % at 9.3 µM. Mu-type opioid receptor (Homo sapiens) + Delta-type opioid receptor (Homo sapiens), …. 340,000 tested, 0.21% active. cell-based MOR-DOR heterodimer luminescence, inverse agonism; in the data active = inhibition above about 22%, passing the limit was not always enough
Target sequence (P35372 whole entry, looked up): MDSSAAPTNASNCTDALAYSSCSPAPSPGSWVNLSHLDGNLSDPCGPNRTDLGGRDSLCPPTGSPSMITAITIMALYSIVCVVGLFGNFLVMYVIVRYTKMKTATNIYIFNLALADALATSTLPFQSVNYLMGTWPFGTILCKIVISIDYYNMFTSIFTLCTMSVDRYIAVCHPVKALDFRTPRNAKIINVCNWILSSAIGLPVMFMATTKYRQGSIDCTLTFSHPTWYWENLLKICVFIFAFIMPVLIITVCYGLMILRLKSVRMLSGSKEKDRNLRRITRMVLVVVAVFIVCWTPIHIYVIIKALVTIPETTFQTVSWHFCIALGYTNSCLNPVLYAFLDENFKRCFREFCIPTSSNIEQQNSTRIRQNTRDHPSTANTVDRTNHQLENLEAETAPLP
Target sequence (P41143 whole entry, looked up): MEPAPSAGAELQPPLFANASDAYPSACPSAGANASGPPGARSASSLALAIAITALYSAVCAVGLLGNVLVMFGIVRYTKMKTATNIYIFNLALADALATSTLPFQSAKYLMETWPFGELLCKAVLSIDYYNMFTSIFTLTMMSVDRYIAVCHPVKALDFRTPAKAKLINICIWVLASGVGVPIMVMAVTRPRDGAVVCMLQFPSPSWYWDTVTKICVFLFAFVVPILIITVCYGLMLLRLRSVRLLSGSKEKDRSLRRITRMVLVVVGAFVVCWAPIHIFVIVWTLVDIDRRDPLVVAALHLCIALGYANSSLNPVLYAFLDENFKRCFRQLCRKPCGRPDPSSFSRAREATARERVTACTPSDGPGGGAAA
DAGLB inh = DAGLB lipase inhibitors, primary screen, biochemical, fluorescence, HTS; HEK293T DAGLB membrane lysate, EnzChek fluorogenic substrate; inhibition, % at 5.17 µM; 340,000 tested, 0.059% active; AID 504411, 2011; in the data active = inhibition above about 34%
MOR-DOR ag-1 = agonists of OPRM1-OPRD1 heterodimerization, primary screen, cell-based, luminescence; Mu-type opioid receptor (Homo sapiens) + Delta-type opioid receptor (Homo sapiens), …; cells; activation, % at 9.3 µM; 340,000 tested, 0.3% active; AID 504326, 2011
HTR5A ag ctr = HTR5A agonists in luminescence cell assay, primary screen, counter-screen for OPRM1-OPRD1 heterodimer agonist project, full-deck HTS | 5-hydroxytryptamine receptor 5A (Homo sapiens), P47898 | cell-based | activation, % at 9.3 µM | 340,000 tested, 0.61% active | AID 504692, 2011; in the data active = activation mostly above about 9.5%, no sharp cut-off; inactive = mostly below about 7.6%
MOR-DOR ag-2 = OPRM1-OPRD1 heterodimerization promoters, counter-screen for HTR5A agonist project, cell-based, luminescence | shares compounds with HTR5A ag ctr | U2OS counter-screen cells, complementation luminescence, 3 h | activation, % at 9.3 µM | 800 tested, 13% active
HTR5A ag confirm = HTR5A agonists, retest of hits, confirmation, cell-based, luminescence; 800 tested, 17% active; shares compounds with HTR5A ag ctr; HTR5A agonist cell assay; activation, % at 9.3 µM; AID 504915, 2011; in the data active = activation above about 17%
A number is an active result; n = inactive; x = no result given. Most compounds without a hit are left out; they make up all but 1.4% or so of the library. Cut-off read from the data, not from the text of the source, unless noted: active = activation above about 18%; inactive = the rest.

SMILES | HTR5A inv ag | Arr AP2 block | MOR-DOR inv ag | DAGLB inh | MOR-DOR ag-1 | HTR5A ag ctr | MOR-DOR ag-2 | HTR5A ag confirm
CC(=O)Nc1ccc(NC(=O)C(=O)NCC(c2ccco2)N2CCc3ccccc32)cc1 (stereo unspecified) | n | n | n | n | n | n | x | x
COc1ccc(NC(=S)N2CCCN(Cc3cccc(Cl)c3)C2)cc1 | n | n | n | n | n | 48 | 167 | n
CCOC(=O)c1cc(OC(C)=O)c2ccc(OC)c(OC)c2c1 | x | x | x | n | x | x | x | x
C=CCn1c(SCC(=O)Nc2sccc2C(N)=O)nc2sc(C)c(C)c2c1=O | n | n | n | n | n | 18 | n | n
Cc1cc(C)c(S(=O)(=O)N2CCN(C(=O)CCn3nc(C)c(C)c3C)CC2)c(C)c1 | n | n | n | n | n | 16 | n | n
O=C1C=CC2=C3c4cc(O)c(O)cc4CC3(O)COC2=C1O (stereo unspecified) | n | n | n | n | n | n | x | x
Cn1nc(C(=O)OCC(=O)NCc2ccc(Cl)cc2Cl)c2ccccc2c1=O | x | x | x | n | x | x | x | x
CNC(=O)C[C@@H]1C(=O)N(c2ccc(Br)cc2)CC1(C)C | x | x | x | n | x | x | x | x
COc1ccc2[nH]cc(CCNC(=O)C3CCCO3)c2c1 (stereo unspecified) | n | n | n | n | n | 42.1 | n | 34.8
Cc1ccc(S(=O)(=O)N/N=C\C=C\c2ccccc2)cc1 | n | n | n | n | n | 38.1 | n | n
O=C1CNCc2[nH]c3ccccc3c2N1c1ccccc1 | n | n | n | n | n | n | x | x
Cc1ccc(NC(=O)COC(=O)C2CC2)cc1Cl | n | n | n | n | n | n | x | x
Cn1c(SCC(=O)NCC2CCCO2)nc2c([nH]c3ccccc32)c1=O (stereo unspecified) | n | n | n | n | n | 22 | n | n
C[C@@H]1CN([C@H](C)CO)C(=O)CCCn2cc(nn2)CO[C@H]1CN(C)S(=O)(=O)c1ccc2ccccc2c1 | x | x | x | n | x | x | x | x
O=C(Nc1ccc(Nc2ccccc2)cc1)c1c(F)c(F)c(F)c(F)c1F | n | n | n | n | n | 16.0 | n | n
CC12CC(O)C3C(CCC4=CC(=O)CCC43C)C1CCC2=CCO (stereo unspecified) | n | n | n | n | n | n | x | x
CCOC(=O)CCSc1nc(-c2ccc3c(c2)OCO3)cc(C(F)(F)F)c1C#N | n | n | n | n | n | 18 | n | n
COc1ccc([C@@H]2C[C@H]3[C@@H](CN2S(=O)(=O)c2ccccc2)C(=O)C[C@@H](c2cccc4ccccc24)N3S(=O)(=O)c2ccc(C)cc2)cc1 | x | x | x | n | x | x | x | x
O=C(COc1coc(CN2CCc3ccccc3C2)cc1=O)Nc1ccc(F)cc1 | n | n | n | n | n | n | x | x
CC(C)(C)c1ccc(C(=O)Nc2nnc(Cc3c[nH]c4ccccc34)s2)cc1 | n | n | n | n | n | 21 | n | n
CCc1ccc(Nc2nnc(SCC(=O)NC(=O)c3cccn3C)s2)cc1 | n | n | n | n | n | 14.6 | n | n
NC(=O)c1ccc(SCC(=O)NC2CCCCC2)c([N+](=O)[O-])c1 | n | n | n | n | n | 14 | n | n
CC1(C)Cc2c(C#N)c(N3CCN(C(=O)c4ccco4)CC3)nc(-c3ccco3)c2CS1 | n | n | n | n | n | 18 | n | n
O=C1Nc2ccccc2/C1=N\N1CCOCC1 | n | n | n | n | n | n | x | x
